The values that follow come from ChEMBL document CHEMBL2062416, “Synthesis and biological evaluation of some novel 1-indanone thiazolylhydrazone derivatives as anti-Trypanosoma cruzi agents” (Eur J Med Chem, 2012).

The subject of data set [1] is Trypanosoma cruzi. Briefly: Trypanocidal activity against bloodstream trypomastigotes of Trypanosoma cruzi infected in mouse blood assessed as lytic effect after 24 hrs. In kind it is functional, organism-based. The procedure, abridged: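 Blood from infected CF1 mice (Tulahuen, Tul 2) diluted to 1.5×10^6 trypomastigotes/mL; compounds 0.30–350 µM, duplicates, 24 h. Live parasites counted in Neubauer chamber; %I = [1−CDt/CDc]×100 versus untreated. IC50 by linear regression of %I on log concentration. Means ± SD of three experiments.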

Data set [2] deals with Cruzipain (Trypanosoma cruzi) (UniProt P25779). Nature of the data set: Inhibition of epimastigotes of Trypanosoma cruzi cruzipain using Bz-Pro-Phe-Arg-pNA as substrate at 10 uM by spectrophotometric analysis. The procedure, abridged:
(§1)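 Cruzipain purified from epimastigote cell-free extract by ConA-Sepharose affinity chromatography. 1 mL reaction: Tris-acetate pH 8.2 (50 µmol), 2-mercaptoethanol (10 µmol), Bz-Pro-Phe-Arg-pNA (0.3 µmol); followed at 410 nm. Compounds added in DMSO; vehicle controls with matching DMSO; E-64 reference inhibitor. Percent inhibition relative to enzyme without drug.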

For data set [3] the target is unchanged. Briefly: Inhibition of epimastigotes of Trypanosoma cruzi cruzipain using Bz-Pro-Phe-Arg-pNA as substrate at 20 uM by spectrophotometric analysis. The procedure, abridged: as §1
Data set [4] deals with Trypanosoma cruzi. Briefly: Trypanocidal activity against epimastigotes of Trypanosoma cruzi Tulahuen 2 assessed as inhibition of parasite growth after 4 days by trypan blue staining. The class given is functional, organism-based. As to conditions: Tulahuen 2, 96 h. The procedure, abridged: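 Epimastigotes (Tulahuen, Tul 2) from 5-day cultures grown at 28 °C in liver/infusion medium with hemin, started at 1.5–2.5×10^6 cells/mL, exposed 4 days to compounds (typically 1.50–15 or 0.5–2.5 µM), triplicate; benznidazole 2.50–15 µM positive control. Motile cells counted in Neubauer chamber; %I from density change versus untreated; IC50 by linear regression on log concentration.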

The test system of another data set is Vero. Nature of the data set: Cytotoxicity against african green monkey Vero cells up to 100 uM after 24 hrs by MTT assay. As to conditions: chlorocebus sabaeus. In kind it is cell-based. The procedure, abridged:
(§2)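 Vero cells grown in MEM or RPMI with 10% FBS, penicillin, streptomycin, glutamine; seeded at 9×10^5 cells/mL, compounds (12.5–200.0 µM) added after 48 h, 24 h exposure. PBS wash, MTT at 0.5 mg/mL final, 1 h 37 °C, formazan dissolved in DMSO, A570 with blank subtraction. Repeated at least three times, four samples per assay.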

Data set [5] has as its system Trypanosoma cruzi. Briefly: Trypanocidal activity against amastigotes of Trypanosoma cruzi expressing beta-galactosidase gene infected in mouse J774 cells assessed as inhibition of parasite growth after 7 days. In kind it is functional, organism-based. As to conditions: J774, 168 h. The procedure, abridged: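 J774 macrophages, 5×10^3/well, infected with β-galactosidase-expressing blood trypomastigotes (clone C4) at 10:1 parasite:cell for 24 h, washed, then compounds (2–100 µM) in phenol red-free RPMI, duplicates, 7 days. Developed with 1% NP-40 and 100 µM CPRG, 4 h 37 °C, A570; uninfected ± compound wells correct colour. IC50 by linear regression of %I against log concentration.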

Data set [6] addresses Cruzipain (Trypanosoma cruzi) (UniProt P25779). Briefly: Inhibition of epimastigotes of Trypanosoma cruzi cruzipain using Bz-Pro-Phe-Arg-pNA as substrate at 50 uM by spectrophotometric analysis. A digest of the protocol:
as §1

The test system of data set [7] is Trypanosoma cruzi. Briefly: Inhibition of ergosterol biosynthesis in epimastigotes of Trypanosoma cruzi assessed as ratio of squalene/ergosterol at 25 uM after 24 hrs by TLC analysis (reference value: 0.76). The class given is functional.
Data set [8] can be described thus: Cytotoxicity against african green monkey Vero cells after 24 hrs by MTT assay. Conditions: chlorocebus sabaeus. In kind it is cell-based. The procedure, abridged:
as §2

Sequence of Cruzipain (Trypanosoma cruzi) (P25779 123-467 limits assumed): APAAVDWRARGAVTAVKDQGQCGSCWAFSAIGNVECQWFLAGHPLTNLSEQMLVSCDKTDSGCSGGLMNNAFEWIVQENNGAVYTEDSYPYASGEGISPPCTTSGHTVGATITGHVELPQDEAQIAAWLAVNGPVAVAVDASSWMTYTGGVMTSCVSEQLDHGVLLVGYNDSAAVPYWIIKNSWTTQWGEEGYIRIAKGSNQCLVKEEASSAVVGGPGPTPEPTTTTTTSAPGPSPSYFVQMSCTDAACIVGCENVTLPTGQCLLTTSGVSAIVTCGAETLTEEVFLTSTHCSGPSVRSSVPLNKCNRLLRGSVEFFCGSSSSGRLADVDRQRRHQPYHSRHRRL

For the compound `Cc1cccc2c1CC/C2=N\Nc1nc(-c2ccccc2)cs1`, the values for the IC50 in the data set with Trypanosoma cruzi [1], in the data set on Trypanosoma cruzi [4] and in the data set with Trypanosoma cruzi [5] were 48.9 µM, 7.08 µM and 0.68 µM, respectively. Also, the inhibition (commonly the percentage by which the read-out fell short of the control) was 3% in data set [2], 0% in data set [3] and 0% in [6]. In the data set on Vero, the Activity entry was “Non-toxic”.
Consider `COc1cc2c(cc1OC)/C(=N/Nc1nc(-c3ccc(C)cc3)cs1)CC2`, for which the 50% inhibitory concentration (IC50) (in general, the concentration needed to halve the response being measured) in the data set with Trypanosoma cruzi [1] is 69.6 µM; with Trypanosoma cruzi [4], more than 15 µM; with Trypanosoma cruzi [5], 7.72 µM. Also, the inhibition in [2], in [3] and in data set [6] was 0% in each case. Also, the Activity entry in the data set on Vero was “Non-toxic”.
As for `Cc1ccc(-c2csc(N/N=C3\CCc4c(C)cccc43)n2)cc1`, the IC50 with Trypanosoma cruzi [1] was 17.2 µM; in the data set with Trypanosoma cruzi [4], 4.36 µM; with Trypanosoma cruzi [5] it was 0.72 µM. Further, the Ratio in the data set on Trypanosoma cruzi [7] is 2.92. Also, the inhibition in [2] is 4%; in data set [3], 2%; in data set [6], 0%. The Activity entry in the data set with Vero was “Non-toxic”.
On to `Cc1ccc2c(c1)/C(=N/Nc1nc(-c3ccc(Cl)cc3)cs1)CC2`, for which the IC50 in the data set with Trypanosoma cruzi [1] was determined as 61.1 µM; in the data set on Trypanosoma cruzi [4], 8.59 µM. Moreover, in the data set on Vero, the Activity entry is listed as “Non-toxic”.
The matching figures for `Cc1ccc2c(c1)CC/C2=N\Nc1nc(-c2ccc(Cl)cc2)cs1`: 372 µM, 7.15 µM and “Non-toxic”.
The matching figures for `Cc1ccc2c(c1)CC/C2=N\Nc1nc(-c2ccccc2)cs1`: 172 µM, 4.69 µM and “Non-toxic”.
For `Clc1ccc(-c2csc(N/N=C3\CCc4ccccc43)n2)cc1`, the results for the IC50 in the data set on Trypanosoma cruzi [1] and in the data set on Trypanosoma cruzi [4] were 308 µM and 8.62 µM, respectively. The Activity entry in the data set on Vero was “Non-toxic”.
In the case of `Cc1ccc(-c2csc(N/N=C3\CCc4ccccc43)n2)cc1`, the IC50 was more than 500 µM with Trypanosoma cruzi [1] and more than 15 µM with Trypanosoma cruzi [4]. In addition, in the data set on Trypanosoma cruzi [7], the Ratio worked out at 0.76. For the same compound, the inhibition in data set [2] worked out at 8%; in data set [3], 5%; in data set [6], 5%. The Activity entry with Vero is given as “Non-toxic”.
In the case of `Cc1ccc(-c2csc(N/N=C3\CCc4cc(C)ccc43)n2)cc1`, the IC50 with Trypanosoma cruzi [1] amounted to 87 µM; in the data set with Trypanosoma cruzi [4], 5.24 µM; in the data set on Trypanosoma cruzi [5], 1.35 µM. For the same compound, the inhibition in [2], in data set [3] and in data set [6] was 0% throughout. Moreover, the Activity entry in the data set on Vero is on record as “Non-toxic”.
Take `CN(C/C=C/C#CC(C)(C)C)Cc1cccc2ccccc12` [TERBINAFINE]: the Ratio in the data set with Trypanosoma cruzi [7] is 1.54.
Consider `Cc1ccc2c(c1)/C(=N/Nc1nc(-c3ccccc3)cs1)CC2`, for which the values for the IC50 in the data set with Trypanosoma cruzi [1], with Trypanosoma cruzi [4] and with Trypanosoma cruzi [5] were 22.7 µM, 4.27 µM and 3.96 µM, respectively. For the same compound, the inhibition in data set [2] came to 3%; in data set [3] it was 0%; in data set [6], 0%. Also, the Activity entry with Vero was “Non-toxic”.
For the compound `c1ccc(-c2csc(N/N=C3\CCc4ccccc43)n2)cc1`, the IC50 was more than 500 µM in the data set on Trypanosoma cruzi [1] and 19 µM with Trypanosoma cruzi [4]. In the data set with Vero, the Activity entry is on record as “Non-toxic”.
The matching figures for `O=[N+]([O-])c1cccc2c1CC/C2=N\Nc1nc(-c2ccc(Cl)cc2)cs1`: 597 µM, 17.1 µM and “Non-toxic”.
Take `O=C(Cn1ccnc1[N+](=O)[O-])NCc1ccccc1` [BENZNIDAZOLE]: the IC50 in the data set on Trypanosoma cruzi [1] came to 30.3 µM; in the data set with Trypanosoma cruzi [4], 5.39 µM. Also, the midpoint of cytotoxicity in data set [8], the CC50 at 24 h, lay at 82.8 µM.
`CC(C)C[C@H](NC(=O)[C@H]1O[C@@H]1C(=O)O)C(=O)NCCCCN=C(N)N` came in with an inhibition in [2] of 62%.
Regarding `COc1cccc2c1CC/C2=N\Nc1nc(-c2ccc(Cl)cc2)cs1`, the half-maximal inhibitory concentration (IC50) in the data set with Trypanosoma cruzi [1] was 19.7 µM; in the data set on Trypanosoma cruzi [4], 11.8 µM; in the data set on Trypanosoma cruzi [5], 0.84 µM. For the same compound, the inhibition in [2], in [3] and in data set [6] was 0% throughout. Moreover, the Activity entry in the data set on Vero is recorded as “Non-toxic”.
Turning to `COc1cc2c(cc1OC)/C(=N/Nc1nc(-c3ccc(Cl)cc3)cs1)CC2`, the results for the concentration for half-maximal inhibition (IC50) in the data set on Trypanosoma cruzi [1] and in the data set on Trypanosoma cruzi [4] were 404 µM and 7.17 µM, respectively. The Activity entry with Vero was “Non-toxic”.
Consider `COc1cc2c(cc1OC)/C(=N/Nc1nc(-c3ccccc3)cs1)CC2`, for which the concentration for half-maximal inhibition (IC50) with Trypanosoma cruzi [1] worked out at 195 µM; with Trypanosoma cruzi [4], 10.1 µM. Besides, the Activity entry in the data set on Vero is recorded as “Non-toxic”.
Regarding `Cc1cccc2c1CC/C2=N\Nc1nc(-c2ccc(Cl)cc2)cs1`, the IC50 in the data set on Trypanosoma cruzi [1] was found to be 20 µM; in the data set with Trypanosoma cruzi [4], 4.53 µM; in the data set on Trypanosoma cruzi [5], 0.09 µM. In addition, the Ratio with Trypanosoma cruzi [7] is listed as 1.25. Moreover, the inhibition in data set [2] was determined as 3%; in data set [3] it was 0%; in data set [6], 3%. The Activity result in the data set with Vero is reported as “Non-toxic”.
As to `Cc1ccc(-c2csc(N/N=C3\CCc4ccc(C)cc43)n2)cc1`, the half-maximal inhibitory concentration (IC50) in the data set with Trypanosoma cruzi [1] came out at 49.5 µM; in the data set with Trypanosoma cruzi [4], 4.08 µM; in the data set with Trypanosoma cruzi [5], 0.27 µM. Also, the Ratio in the data set on Trypanosoma cruzi [7] is on record as 0.8. The inhibition in data set [2] stood at 3%; in data set [3], 0%; in [6] it was 0%. Besides, the Activity result in the data set on Vero is “Non-toxic”.
